Measured values taken from ChEMBL document CHEMBL2424618, “Design, synthesis and ex vivo evaluation of colon-specific azo based prodrugs of anticancer agents” (Bioorg Med Chem Lett, 2013).

Assays:
[1] = Cytotoxicity against human COLO320DM cells after 48 hrs by MTT assay; assay type: functional, cell-based; conditions: COLO 320DM
Summary of the method: (§1)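 MTT colorimetric microculture assay in human colorectal cells, 5 × 10⁵ per well. After 48 h, cells incubated at 37 °C in 0.1% DMSO with compound. Sample removed, cells washed with PBS pH 7.4, MTT added. After 4 h, […] added and absorbance read at 595 nm. Triplicates; IC50 given as mean SD, p < 0.05 significant.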

[2] = tested on: HT-29; assay: Cytotoxicity against human HT-29 cells after 48 hrs by MTT assay; assay type: functional, cell-based; conditions: HT-29, 48 h; summary of the method: as §1
[3] = Prodrug activation in rat fecal material after 24 hrs; assay type: ADME, tissue-based, Feces
Summary of the method: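 About 1 g fresh rat feces per tube with prodrug in phosphate buffer pH 7.4, diluted with 5 ml buffer to 50 µg/ml, incubated at 37 °C. Aliquots taken over time and read by double-beam UV spectrophotometry at compound-specific wavelengths. Cumulative % release at 24 h; mean SD, n = 6.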

[4] = Prodrug activation in rat large intestine mucosa in presence of azoreductase; assay type: tissue-based
Summary of the method: (§2)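 Cecal content, small-intestine content, SI mucosa or LI mucosa taken from Wistar rats and suspended in cold PBS pH 7.4 as 10% (w/v) slurry. Cecal content bubbled with nitrogen. Other tissues homogenized and centrifuged to 2% w/w. All stored at −20 °C. Prodrug incubated with each preparation, azo-bond cleavage followed by UV, and % drug release determined.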

[5] = Prodrug activation in rat small intestine content in presence of azoreductase; assay type: tissue-based; summary of the method: as §2
[6] = Prodrug activation in rat small intestine mucosa in presence of azoreductase; assay type: tissue-based; summary of the method: as §2
[7] = Prodrug activation in rat cecum content in presence of azoreductase; assay type: tissue-based, Caecum; summary of the method: as §2
[8] = Chemical stability of the compound in 0.1 N HCl solution at pH 1.2; assay type: physicochemical; conditions: buffer
Summary of the method: (§3)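 Prodrug held in acidic buffer (pH 1.2, 0.1 N HCl) or basic buffer (pH 7.4) at 37 °C. Aliquots withdrawn at time intervals and remaining prodrug read by UV spectrophotometry at compound-specific wavelengths (306/256, 274/284 or 280/260 nm for acid/pH 7.4). Release reported as % after 24 h; mean SD, n = 6.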

[9] = Chemical stability of the compound in phosphate buffer at pH 7.4; assay type: physicochemical; summary of the method: as §3
[10] = tested on: COLO 205; assay: Cytotoxicity against human COLO205 cells after 48 hrs by MTT assay; assay type: functional, cell-based; conditions: COLO 205, 48 h; summary of the method: as §1

SMILES	IC50 [1]	IC50 [2]	Drug metabolism [3]	Drug metabolism [4]	Drug metabolism [5]	Drug metabolism [6]	Drug metabolism [7]	Stability [8]	Stability [9]	IC50 [10]
COC(=O)CC[C@H](NC(=O)c1ccc(N(C)Cc2cnc3nc(/N=N/c4ccc(O)cc4)nc(/N=N/c4ccc(O)cc4)c3n2)cc1)C(=O)OC	5.74 µM	3.92 µM	64%	5%	5%	5%	70%	Stable	Stable	4.13 µM
O=c1nc(/N=N/c2ccc(O)cc2)ccn1[C@@H]1O[C@H](CO)[C@@H](O)C1(F)F	3.72 µM	2.61 µM	71%	5%	5%	5%	70%	Stable	Stable	3.31 µM
Nc1ccn([C@@H]2O[C@H](CO)[C@@H](O)C2(F)F)c(=O)n1 [GEMCITABINE]	3.92 µM	1.95 µM								3.24 µM
CN(Cc1cnc2nc(N)nc(N)c2n1)c1ccc(C(=O)N[C@@H](CCC(=O)O)C(=O)O)cc1 [METHOTREXATE]	5.25 µM	3.45 µM								3.27 µM
